Drug metabolism data for 2 molecules are collected here from ChEMBL document CHEMBL3526048, “In vitro metabolism of rivoglitazone, a novel peroxisome proliferator-activated receptor γ agonist, in rat, monkey, and human liver microsomes and freshly isolated hepatocytes” (Drug Metab Dispos, 2011).

SMILES strings stand for the structures.

Series [1] is described as follows: Drug metabolism in human hepatocytes assessed as formation of 3-(4-((6-methoxy-1-methyl-1H-benzo[d]imidazol-2-yl)methoxy)phenyl)-2-(methylsulfinyl)propanamide at 30 uM after 3 hrs by radio-HPLC/LC-MS/MS analysis in presence of NADPH-generating system/SAM. Format: ADME, cell-based, Hepatocyte.
Series [2] in a line: Drug metabolism in human hepatocytes assessed as formation of 3-(4-((6-methoxy-1-methyl-1H-benzo[d]imidazol-2-yl)methoxy)phenyl)-2-(methylsulfonyl)propanamide at 30 uM after 3 hrs by radio-HPLC/LC-MS/MS analysis in presence of NADPH-generating system/SAM. The series is classed as ADME, cell-based, Hepatocyte.
The nature of series [3]: Drug metabolism in rat hepatocytes assessed as formation of 2-mercapto-3-(4-((6-methoxy-1-methyl-1H-benzo[d]imidazol-2-yl)methoxy)phenyl)propanamide at 30 uM after 3 hrs by radio-HPLC/LC-MS/MS analysis in presence of NADPH-generating system and NADPH-generating system/SAM. The series is classed as ADME, cell-based, Hepatocyte.
For series [4], the target named is T1, Cytochrome P450 2D6 (Homo sapiens, UniProt P10635). Kind of series: Activity of human CYP2D6 expressed in microsomes isolated from baculovirus infected insect cell assessed as enzyme-mediated 2-mercapto-3-(4-((6-methoxy-1-methyl-1H-benzo[d]imidazol-2-yl)methoxy)phenyl)propanamide formation at 20 uM after 2 hrs by radio-HPLC/LC-MS/MS analysis in presence of NADPH-generating system and NADPH-generating system/SAM. The series is classed as ADME.

Series [5] concerns the target T2, UDP-glucuronosyltransferase 2B7 (Homo sapiens, UniProt P16662).
T2 sequence (P16662 whole entry): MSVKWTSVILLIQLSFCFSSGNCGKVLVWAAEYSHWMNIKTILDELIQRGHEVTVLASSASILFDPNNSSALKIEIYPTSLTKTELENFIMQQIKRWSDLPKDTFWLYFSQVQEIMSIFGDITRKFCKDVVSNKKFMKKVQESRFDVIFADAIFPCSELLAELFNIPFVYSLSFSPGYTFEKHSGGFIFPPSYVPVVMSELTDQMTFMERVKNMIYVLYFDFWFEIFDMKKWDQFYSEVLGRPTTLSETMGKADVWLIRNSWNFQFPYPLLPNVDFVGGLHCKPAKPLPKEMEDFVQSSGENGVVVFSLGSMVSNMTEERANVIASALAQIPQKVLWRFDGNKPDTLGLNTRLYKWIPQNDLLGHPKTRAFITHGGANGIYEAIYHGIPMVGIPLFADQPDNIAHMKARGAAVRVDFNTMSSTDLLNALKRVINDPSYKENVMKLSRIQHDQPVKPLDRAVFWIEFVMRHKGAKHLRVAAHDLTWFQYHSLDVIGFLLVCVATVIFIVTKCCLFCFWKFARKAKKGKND
Kind of series: Activity of human UGT2B7 expressed in microsomes isolated from baculovirus infected insect cell assessed as enzyme-mediated 5-hydroxy-5-(4-((6-methoxy-1-methyl-1H-benzo[d]imidazol-2-yl)methoxy)benzyl)thiazolidine-2,4-dione formation at 20 uM after 4 hrs by radio-HPLC/LC-MS/MS analysis in presence of NADPH-generating system and NADPH-generating system/SAM in presence of UDPGA and UDPGA/SAM. Format: ADME.

The target in series [6] is T3, Cytochrome P450 2C8 (Homo sapiens, UniProt P10632).
T3 sequence (P10632 whole entry): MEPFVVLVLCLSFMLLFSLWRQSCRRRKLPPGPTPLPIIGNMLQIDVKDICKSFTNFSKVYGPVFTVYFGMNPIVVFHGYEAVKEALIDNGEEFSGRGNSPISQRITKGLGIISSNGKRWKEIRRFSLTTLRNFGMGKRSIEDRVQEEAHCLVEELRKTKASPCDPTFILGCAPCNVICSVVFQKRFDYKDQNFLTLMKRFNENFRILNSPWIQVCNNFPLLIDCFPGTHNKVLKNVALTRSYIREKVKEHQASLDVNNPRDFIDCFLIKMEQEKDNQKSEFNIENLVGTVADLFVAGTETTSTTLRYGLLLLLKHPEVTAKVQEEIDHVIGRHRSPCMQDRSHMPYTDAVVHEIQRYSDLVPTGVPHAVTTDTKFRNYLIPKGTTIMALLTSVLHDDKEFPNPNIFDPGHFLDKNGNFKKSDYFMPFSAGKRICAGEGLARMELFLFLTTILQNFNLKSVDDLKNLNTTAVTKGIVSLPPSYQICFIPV
The series is described as follows: Activity of human CYP2C8 expressed in microsomes isolated from baculovirus infected insect cell assessed as enzyme-mediated 3-(4-((6-methoxy-1-methyl-1H-benzo[d]imidazol-2-yl)methoxy)phenyl)-2-(methylsulfonyl)propanamide formation at 20 uM after 2 hrs by radio-HPLC/LC-MS/MS analysis in presence of NADPH-generating system/SAM. Format: ADME.

For series [7], the target named is T3, Cytochrome P450 2C8. The series is described as follows: Activity of human CYP2C8 expressed in microsomes isolated from baculovirus infected insect cell assessed as enzyme-mediated 5-(4-((6-methoxy-1H-benzo[d]imidazol-2-yl)methoxy)benzyl)thiazolidine-2,4-dione formation at 20 uM after 2 hrs by radio-HPLC/LC-MS/MS analysis in presence of NADPH-generating system and NADPH-generating system/SAM. Format: ADME. Summed up: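 Baculovirus/insect-cell microsomes expressing single human CYPs, 1 mg/ml protein, with 50 mM potassium phosphate (pH 7.4) or 100 mM Tris-HCl (pH 7.5). NADPH-generating system: 2 mM NADP⁺, 20 mM glucose 6-phosphate, 2 units/ml G6PDH, 10 mM MgCl₂. [¹⁴C]rivoglitazone at 20 μM, 2 h at 37°C with shaking. Control used insect-cell control supersomes. Stopped with acetonitrile; supernatant concentrated under nitrogen; metabolites analysed by radio-HPLC, LC-MS and LC-MS/MS.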

Series [8] concerns the target Cytochrome P450 2C19 (Homo sapiens, UniProt P33261). The series is described as follows: Activity of human CYP2C19 expressed in microsomes isolated from baculovirus infected insect cell assessed as enzyme-mediated 3-(4-((6-methoxy-1-methyl-1H-benzo[d]imidazol-2-yl)methoxy)phenyl)-2-(methylthio)propanamide formation at 20 uM after 2 hrs by radio-HPLC/LC-MS/MS analysis in presence of NADPH-generating system/SAM. The series is classed as ADME.

For series [9], the target named is T1, Cytochrome P450 2D6. Kind of series: Activity of human CYP2D6 expressed in microsomes isolated from baculovirus infected insect cell assessed as enzyme-mediated 2-hydroxy-3-(4-((6-methoxy-1-methyl-1H-benzo[d]imidazol-2-yl)methoxy)phenyl)propanamide formation at 20 uM after 2 hrs by radio-HPLC/LC-MS/MS analysis in presence of NADPH-generating system and NADPH-generating system/SAM. Format: ADME.

The nature of series [10]: Drug metabolism in monkey hepatocytes assessed as formation of 3-(4-((6-methoxy-1-methyl-1H-benzo[d]imidazol-2-yl)methoxy)phenyl)-2-(methylsulfonyl)propanamide at 30 uM after 3 hrs by radio-HPLC/LC-MS/MS analysis in presence of NADPH-generating system/SAM. The conditions noted are these: cynomolgus monkey.
Series [11] is described as follows: Drug metabolism in monkey hepatocytes assessed as formation of 2-hydroxy-3-(4-((6-methoxy-1-methyl-1H-benzo[d]imidazol-2-yl)methoxy)phenyl)propanamide at 30 uM after 3 hrs by radio-HPLC/LC-MS/MS analysis in presence of NADPH-generating system and NADPH-generating system/SAM. The conditions noted are these: cynomolgus monkey.
Series [12] concerns Liver microsome. The series is described as follows: Drug level in human liver microsomes treated with [14C]-rivoglitazone at 20 uM after 2 to 4 hrs by radio-HPLC/LC-MS/MS analysis in presence of UDPGA, UDPGA/SAM and NADPH-generating system. The series is classed as ADME. (In general: Liver microsomes are vesicles of endoplasmic reticulum, rich in cytochrome P450 enzymes.)

T1 sequence (P10635 whole entry): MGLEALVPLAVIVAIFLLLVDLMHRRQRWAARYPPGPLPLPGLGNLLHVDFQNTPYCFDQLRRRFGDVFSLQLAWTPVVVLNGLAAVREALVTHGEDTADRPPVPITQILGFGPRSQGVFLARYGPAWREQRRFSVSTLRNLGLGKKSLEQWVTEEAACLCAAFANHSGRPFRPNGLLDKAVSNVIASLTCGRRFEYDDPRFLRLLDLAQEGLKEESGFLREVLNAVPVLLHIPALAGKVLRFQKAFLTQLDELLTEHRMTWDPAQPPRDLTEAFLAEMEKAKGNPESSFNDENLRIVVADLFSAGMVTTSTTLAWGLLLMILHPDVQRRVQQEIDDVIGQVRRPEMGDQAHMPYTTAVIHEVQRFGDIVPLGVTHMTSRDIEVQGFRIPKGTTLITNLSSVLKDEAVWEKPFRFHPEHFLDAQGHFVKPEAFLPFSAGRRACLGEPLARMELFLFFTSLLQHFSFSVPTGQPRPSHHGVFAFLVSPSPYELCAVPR
Sequence of Cytochrome P450 2C19 (P33261 whole entry): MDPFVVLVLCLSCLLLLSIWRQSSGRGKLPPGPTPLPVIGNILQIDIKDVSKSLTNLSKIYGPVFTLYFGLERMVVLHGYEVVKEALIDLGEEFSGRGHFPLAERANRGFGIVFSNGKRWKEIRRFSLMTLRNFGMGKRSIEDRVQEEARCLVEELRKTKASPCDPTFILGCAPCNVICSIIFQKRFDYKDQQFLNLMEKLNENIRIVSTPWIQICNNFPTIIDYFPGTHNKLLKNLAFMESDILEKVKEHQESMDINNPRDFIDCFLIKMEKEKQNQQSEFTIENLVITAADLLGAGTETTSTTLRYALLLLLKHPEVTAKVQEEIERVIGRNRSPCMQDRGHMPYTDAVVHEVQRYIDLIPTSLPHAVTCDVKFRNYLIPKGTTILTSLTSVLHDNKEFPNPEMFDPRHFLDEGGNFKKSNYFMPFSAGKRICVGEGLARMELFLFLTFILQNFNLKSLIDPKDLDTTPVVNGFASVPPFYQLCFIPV

As to `COc1ccc2nc(COc3ccc(C[14CH]4SC(=O)NC4=O)cc3)n(C)c2c1.Cl` (racemic), the Drug metabolism entry in series [1] was “metabolite_detected”; in series [2], “metabolite_detected”; in [3] it was “metabolite_not_detected”; in [4] it was “metabolite_detected”; in series [5] it was “metabolite_not_detected”; in series [6], “metabolite_not_detected”. Also, the Drug metabolism result is recorded as “metabolite_detected” in [7]; “metabolite_not_detected” in series [8]; “metabolite_detected” in series [9]; “metabolite_not_detected” in series [10]; “metabolite_not_detected” in series [11].

As for `COc1ccc2nc(COc3ccc(CC(S)C(=O)O)cc3)n(C)c2c1` (configuration not stated), the Drug metabolism result in series [12] is “metabolite_detected”.
